What follows are molecules tested against Scavenger receptor class B member 1 (Mus musculus) (UniProt Q61009) (assay: inhibitors of SR-BI-mediated DiI-HDL uptake, dose response, ldlA[mSR-BI] CHO cells, fluorescence, dry powder, set 7 (AID 588833)). Conditions: 3 h;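 active = compounds reducing HDL dye uptake whose fitted half-maximal concentration is at most twice the top tested dose; inconclusive = flat partial reduction or an unreliable curve fit; inactive = the rest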.
Procedure, shortened: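 Test system: LDL receptor-deficient CHO ldlA cells overexpressing murine SR-BI. Controls: BLT-1 at 1 µM as positive control. Detection: bottom fluorescence, 550/595 nm. Times: cells plated overnight, then 3 h DiI-HDL uptake at 37 °C. Also added: DiI-labeled HDL at 10 µg/mL. Medium: F12, fatty acid-free BSA, HEPES buffer.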

Sequence of Scavenger receptor class B member 1 (Mus musculus) (Q61009 whole entry, looked up): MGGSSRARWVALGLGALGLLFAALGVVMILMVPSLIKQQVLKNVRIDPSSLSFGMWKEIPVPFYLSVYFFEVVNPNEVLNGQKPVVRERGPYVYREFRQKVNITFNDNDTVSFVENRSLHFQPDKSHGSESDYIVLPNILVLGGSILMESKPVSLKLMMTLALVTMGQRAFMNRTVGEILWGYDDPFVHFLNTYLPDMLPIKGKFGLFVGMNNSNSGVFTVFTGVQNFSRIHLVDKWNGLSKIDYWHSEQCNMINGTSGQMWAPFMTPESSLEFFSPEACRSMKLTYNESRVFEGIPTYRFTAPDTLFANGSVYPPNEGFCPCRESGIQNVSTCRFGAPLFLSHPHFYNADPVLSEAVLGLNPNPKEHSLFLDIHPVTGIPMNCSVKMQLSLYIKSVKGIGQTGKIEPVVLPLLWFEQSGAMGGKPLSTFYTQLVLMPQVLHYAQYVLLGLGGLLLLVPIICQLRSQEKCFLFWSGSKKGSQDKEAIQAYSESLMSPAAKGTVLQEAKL

AC50, active:
COCC(=O)N1CCc2cc(-c3csc(NC(=O)c4cc(OC)cc(OC)c4)n3)ccc21 6.18 nM, CCCCCCC1CCC/C1=N\NC(N)=S (stereo not drawn) 0.536 nM, C[C@H](C(=O)NC1CCCC1)N(C(=O)Cn1nnc(-c2ccc3c(c2)OCO3)n1)C1CCCCC1 15.4 nM
